In ChEMBL document CHEMBL2086346, “New artesunic acid homodimers: potent reversal agents of multidrug resistance in leukemia cells” (Bioorg Med Chem, 2012):

Tests used:
[1] = Cytotoxicity against human CEM/ADR5000 by CCK-8 assay; assay type: functional
Procedure, shortened: (§1)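 CCRF-CEM or P-glycoprotein-overexpressing CEM/ADR5000 leukemia cells in RPMI1640. CEM/ADR5000 maintained by treatment with 5000 ng/mL doxorubicin every other week for three days. Viability by CCK-8: reagent added, 3 h at 37 °C, absorbance 450 nm. IC50 from dose–response curves. At least two independent experiments, each with 6 parallel measurements (12 values per concentration), mean ± SEM.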

CCRF-CEM [2] = assay: Selectivity ratio of IC50 for human CEM/ADR5000 cells to IC50 for human CCRF-CEM cells; assay type: functional
CCRF-CEM [3] = assay: Cytotoxicity against human CCRF-CEM cells by CCK-8 assay; assay type: functional, cell-based; procedure, shortened: as §1

Structure (SMILES) | IC50 [1] | Ratio IC50 (CCRF-CEM [2]) | IC50 (CCRF-CEM [3])
C[C@H]1[C@H](OC(=O)CCC(=O)NCCCNC(=O)CCC(=O)O[C@@H]2O[C@@H]3O[C@@]4(C)CC[C@H]5[C@H](C)CC[C@@H]([C@H]2C)[C@@]35OO4)O[C@@H]2O[C@@]3(C)CC[C@H]4[C@H](C)CC[C@@H]1[C@@]24OO3 | 0.2 µM | 0.17 | –
C[C@H]1[C@H](OC(=O)CCC(=O)NCC(O)CNC(=O)CCC(=O)O[C@@H]2O[C@@H]3O[C@@]4(C)CC[C@H]5[C@H](C)CC[C@@H]([C@H]2C)[C@@]35OO4)O[C@@H]2O[C@@]3(C)CC[C@H]4[C@H](C)CC[C@@H]1[C@@]24OO3 (some centres not stated) | 1.21 µM | 0.56 | 2.16 µM
C[C@H]1[C@H](OC(=O)CCC(=O)NCc2cccc(CNC(=O)CCC(=O)O[C@@H]3O[C@@H]4O[C@@]5(C)CC[C@H]6[C@H](C)CC[C@@H]([C@H]3C)[C@@]46OO5)c2)O[C@@H]2O[C@@]3(C)CC[C@H]4[C@H](C)CC[C@@H]1[C@@]24OO3 | 1.51 µM | 0.94 | 1.6 µM
C[C@H]1[C@H](OC(=O)CCC(=O)NCCCCCCCCNC(=O)CCC(=O)O[C@@H]2O[C@@H]3O[C@@]4(C)CC[C@H]5[C@H](C)CC[C@@H]([C@H]2C)[C@@]35OO4)O[C@@H]2O[C@@]3(C)CC[C@H]4[C@H](C)CC[C@@H]1[C@@]24OO3 | 3.04 µM | 1.03 | 2.94 µM
C[C@@H]1CC[C@H]2[C@@H](C)C(=O)O[C@@H]3O[C@@]4(C)CC[C@@H]1[C@]32OO4 [ARTEMISININ] | – | 0.73 | –
C[C@H]1[C@H](OC(=O)CCC(=O)O)O[C@@H]2O[C@@]3(C)CC[C@H]4[C@H](C)CC[C@@H]1[C@@]24OO3 [ARTESUNATE] | 1.2 µM | 0.67 | –
COc1cccc2c1C(=O)c1c(O)c3c(c(O)c1C2=O)C[C@@](O)(C(=O)CO)C[C@@H]3O[C@H]1C[C@H](N)[C@H](O)[C@H](C)O1 [DOXORUBICIN] | > 5.2 µM | >140 | 0.037 µM
